# Measured values from ChEMBL document CHEMBL1255440, “An antimicrobial peptide that targets DNA repair intermediates in vitro inhibits Salmonella growth within murine macrophages” (Antimicrob Agents Chemother, 2010).
# Active and inactive are the calls of the source. The rule behind the calls is not given here.
# System: Salmonella typhimurium
# Experiment: Antibacterial activity against 1 MOI Salmonella enterica subsp. enterica serovar Typhimurium infected in mouse J774A1 cells assessed as reduction in bacterial growth at 2.5 times MIC
# Format: functional, organism-based
# Conditions: J774.A1
# In short: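 J774A.1 cells or thioglycolate-elicited BALB/c peritoneal macrophages seeded at 200,000/well, overnight 37°C 5% CO2; infected with GFP strain SDT1416, 1 h invasion, washed, 1 h in DMEM with 15 μg/ml gentamicin. Then fresh DMEM plus 15 μg/ml gentamicin with or without peptide (DMSO vehicle) for 24 h at 37°C; macrophages lysed with 1% Triton X-100, plated on LB agar for CFU.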
smiles,measurement,value
N=C(N)NCCC[C@H](NC(=O)[C@H](CS)NC(=O)[C@H](Cc1ccc(O)cc1)NC(=O)[C@H](Cc1c[nH]c2ccccc12)NC(=O)[C@H](CCCNC(=N)N)NC(=O)[C@@H](N)Cc1c[nH]c2ccccc12)C(=O)O,Activity,Active
